From the EternaBench riboswitch data

Tested on: MS2 coat protein
Experiment: apparent Kd, MS2 coat protein; higher = weaker binding; RNA-MaP array; FMN 200 µM where present
How it was run: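 The apparent Kd is reported as the median of filtered per-cluster binding-curve fits. To get these curves, designs transcribed by stalled E. coli RNA polymerase on Illumina sequencing-chip clusters were titrated with SNAP-549-labelled MS2 coat protein from 0.7 or 1.5 nM, doubling to 3 µM. Titrations were run without and then with constant ligand in 100 mM Tris-HCl pH 7.5, 80 mM KCl, 4 mM MgCl2, BSA, DTT, yeast tRNA and Tween-20, and green signal was normalised to red-channel RNA signal and control-cluster median Fmax.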

[1] = designed as: ON switch for flavin mononucleotide, no ligand
[2] = ligand present: flavin mononucleotide, designed as: ON switch for flavin mononucleotide
[3] = designed as: OFF switch for flavin mononucleotide, no ligand
[4] = ligand present: flavin mononucleotide, designed as: OFF switch for flavin mononucleotide

AAAACAUGAGGAUCACCCAUGUAAAGAUCGGUUAAUAGAGGUGAGGAUAUACGAACUUAAAGGUGGUAGAAGGCACUGGGUACA
apparent Kd [1]: 0.0716 µM | apparent Kd [2]: 0.0533 µM

GCUUCACAUGAGGAUCACCCAUGUCUUCGGAGUCGAGGAUAUGGUCACUGUAAACAGUGGCCAGAAGGCGAGGAGC
apparent Kd [1]: 0.0541 µM | apparent Kd [2]: 0.035 µM

AAAACAUGAGGAUCACCCAUGUUAAGAUCGGUUAAUAGAAGUGAGGAUAUACGAAGUUAAAGCUGGUAGAAGGCACUGGGUACA
apparent Kd [1]: 0.0292 µM | apparent Kd [2]: 0.0265 µM

UAAGUUUAGGUAGGAUAUACUUUCAAUUUCUCUUUCCUUACAUGAGGAUCACCCAUGUUUACAUUGUAGAAGGACCACUAUGUU
apparent Kd [3]: 0.0318 µM | apparent Kd [4]: 0.0268 µM

GUAUCAUACCAAGGAUAUUUAGGACUUGUAUAGACAUGAGGAUCACCCAUGUGGCGUUAGUCACGGGAGAAGGUGGUAUGAUAC
apparent Kd [1]: 0.0884 µM | apparent Kd [2]: 0.0175 µM

CGGCACCAAGGAUAUACAUGAGGAUCACCCAUGUUUUUUGGGCCCUUAAAAUCUACGUGUAGAAGGUGGGUCGA
apparent Kd [3]: 0.0499 µM | apparent Kd [4]: 0.0569 µM

AAACGCCAACAUGAGGAUCACCCAUGUUCUAGUUUAGGGUCGCAGGAUAUGACUUCGAAGCUUAGUCAGAAGGGUGAGUCCACA
apparent Kd [1]: 0.0137 µM | apparent Kd [2]: 0.0112 µM

AUACCUUAUGAGAAGGCGAUCAUGAAACAUGAUCGAGGAUAUCAUGUAAACAUGAGGAUCACCCAUGUAUGGGUAUUAUGGUAU
apparent Kd [1]: 0.0574 µM | apparent Kd [2]: 0.0109 µM

AGCGGCGCGGGCCACCGCAAAACCAGAAGGACAUGAGGAUCACCCAUGUAACAAAACAGGGCGGUGUAGGAUAUGGCAGACCCA
apparent Kd [3]: 0.0103 µM | apparent Kd [4]: 0.0118 µM

UUGAUAAGGAGAGGAUAUUGACAUGAGGAUCACCCAUGUACAUGGGAAUAUUUACUGAAUUCUUACGAGAAGGCUUACAUAUUU
apparent Kd [3]: 0.124 µM | apparent Kd [4]: 0.0667 µM

GUACCUUAUGAGAAGGCGAUCAUUAAACAUGAUCGAGGAUAUCAUGUAAACAUGAGGAUCACCCAUGUAUGGGUAUUAUGGUAC
apparent Kd [1]: 0.0667 µM | apparent Kd [2]: 0.0193 µM

CAUUUACAGGGAGGAUAUACAUGAGGAUCACCCAUGUCAUCAUAUGAUAUUUCUUUUGUAUGAGUGUAGAAGGCCCAACUACCA
apparent Kd [3]: 0.0192 µM | apparent Kd [4]: 0.0184 µM

AGUAUGUUUGAGAAGGUGAAGUGGAAACAUGAGGAUCACCCAUGUAUUAGGAAGCCUGGUUUUGUCAAGGAUAUCGGGUAUACA
apparent Kd [1]: 0.0198 µM | apparent Kd [2]: 0.0161 µM

AAUAAGUCAGGAUAUACUAUGUCAGGAGAGAGACUGACUAUGUAGAAGGGACAUGAGGAUCACCCAUGUAAUAA
apparent Kd [3]: 0.0286 µM | apparent Kd [4]: 0.0359 µM

AAAUAAAUGACUCAGGAUAUAUCAUAGAAUACAUGAGGAUCACCCAUGUUUUAAUAACAUGUUUGGUAGAAGGGAGUCAAUAAAU
apparent Kd [1]: 0.0804 µM | apparent Kd [2]: 0.0293 µM

AGCCUGAGUCGAGGAUAUUAUGGAUCAAUUAAUACAUGAGGAUCACCCAUGUAAUUAAUUUAACAUGAGAAGGUGACUCAGGCA
apparent Kd [1]: 0.0113 µM | apparent Kd [2]: 0.0129 µM

GCGCGGAACCUAGGAUAUCCGGCAUGGACGGGUGGUAGGUCUCCCACAUGAGGAUCACCCAUGUAGGAGAAGGAGGAUCACGGG
apparent Kd [3]: 0.00617 µM | apparent Kd [4]: 0.00683 µM

AAGAAGUCAGGAUAUCCAGCUCGUCACUUGCGUGAUGAGUUGGAGAAGGGACAUGAGGAUCACCCAUGUAAAGC
apparent Kd [3]: 0.0479 µM | apparent Kd [4]: 0.0457 µM

UGUCGGAGCAGAGGAUAUUACAUGAGGAUCACCCAUGUAUGAACCAUUAGCUGGAAACAGCAAUGUAAGAAGGCUGCUCCGACA
apparent Kd [3]: 0.00537 µM | apparent Kd [4]: 0.0104 µM

AAACAGGGAGGAUAUACAUAGAUCCUCUAACCUAAUUGGUCACAUGAGGAUCACCCAUGUAGAAGGCCCUUAGG
apparent Kd [4]: 0.0114 µM

AUACAUGAGGAUCACCCAUGUAAUUAAUUAAUUAAUAAGAUCAAGGAUAUCAGCUCGAUUAGAGCUGAGAAGGUGAUCACAUGU
apparent Kd [1]: 0.417 µM | apparent Kd [2]: 0.306 µM

ACAUGAGGAUCACCCAUGUUCACAUAGGAUAUUGAUUAUAUUGGUUUAAGAAUAGUAAUUGACCACAAGAAGGAUGCCUGAUCU
apparent Kd [1]: 0.0122 µM | apparent Kd [2]: 0.0097 µM

GUGGUACAUGAGGAUCACCCAUGUUAGGAUAUCGCGUGAGGUUUUACUUCCACACACACGAGAAGGGACGUCUU
apparent Kd [3]: 0.0443 µM | apparent Kd [4]: 0.0362 µM

GCGCUUAUACAGAAGGCCAGUUACAUGAGGAUCACCCAUGUUAGAUUGUGGAGGAUAUGUGUUUUAUUACAGAUAGUUGAGCGC
apparent Kd [1]: 0.0134 µM | apparent Kd [2]: 0.00684 µM

GCAAUGCCUGACAUGAGGAUCACCCAUGUUAGAUUGUUAUGUCAGGAUAUUGUCUAGAAACUAGACAAGAAGGGAUGCAUUGCU
apparent Kd [1]: 0.313 µM | apparent Kd [2]: 0.0251 µM

UAUAUUUAUGUAGGAUAUGGUCUAUAAAAUAGACCAGAAGGACAUGAGGAUCACCCAUGUAUGAAAUUCCAUAAUUGCCGUGUA
apparent Kd [3]: 0.0114 µM | apparent Kd [4]: 0.0114 µM

UUGUAGUACGUAGGAUAUCAAUGAGGAUCACCCUGAGAAGGACGUGAGGACAUGAGGAUCACCCAUGUGGAUCACCCAUGUCAU
apparent Kd [3]: 0.191 µM | apparent Kd [4]: 0.145 µM

AUUUUGCGAGGAUAUACAUGAGGAUCACCCAUGUACGCUCAGCAGGGUGAAGGCUCUUGUAGAAGGCGUUCUGA
apparent Kd [3]: 0.0882 µM | apparent Kd [4]: 0.0457 µM

UAAACAUGAGGAUCACCCAUGUAAAGAUCGGUAGUAGAGAGUGAGGAUAUACUAAAUUUAAUGGAGUAGAAGGCACUGGGUUCU
apparent Kd [1]: 0.0448 µM | apparent Kd [2]: 0.0309 µM

UAAGAGCGAGGAUAUACGUCGCUGGUCCGGAUGGACGCAUGACAUGAGGAUCACCCAUGUAGAAGGCGCAAAAC
apparent Kd [3]: 0.0229 µM | apparent Kd [4]: 0.0733 µM

GUCGAAACCAUACUAGUCGACGGUCAGGAUAUACAUGAGGAUCACCCAUGUGCUAUUGAUACUAUGUAGAAGGGACCCACCGCA
apparent Kd [3]: 0.015 µM | apparent Kd [4]: 0.0246 µM

GCGUAUAUAUGAUUUAUAAAACAGUCAGAAGGUGAGAAGACGACAUGAGGAUCACCCAUGUUAUUCAAGGAUAUGAUAAUGCGC
apparent Kd [1]: 0.0131 µM | apparent Kd [2]: 0.00774 µM

AGGAAACAUGAGGAUCACCCAUGUAAAAGGUGGUUAGGAUAUGCAAAAAGAAAAAGAAAAGCAGAAGGGACAAGAA
apparent Kd [1]: 0.561 µM | apparent Kd [2]: 0.635 µM

GGACGUCAGAUUAACAUGAGGAUCACCCAUGUCUUUUGACAUGAGGAUAUGCAACCUAAUUGGUUGCAGAAGGCAUGGACGUCC
apparent Kd [1]: 0.917 µM | apparent Kd [2]: 0.0853 µM

AAGACACAUGAGGAUCACCCAUGUCAAGAGAGACGAGGAUAUCUGAAAAAAAAAAAAAAAGGAGAAGGCGUGAAAA
apparent Kd [1]: 0.109 µM | apparent Kd [2]: 0.0511 µM

AAAAAGACAGGAUAUACAUGAGGAUCACCCAUGUGAAAAAAAAAAAAAAAAAAAAAGUGUAGAAGGGUCAAAAA
apparent Kd [3]: 0.0489 µM | apparent Kd [4]: 0.0354 µM

UUGUGUGUAGAGGAUAUCUGCGCGCGCGCGCGCGGAGAAGGCUGUACAUGAGGAUCACCCAUGUUGUGUGUGUG
apparent Kd [3]: 0.0718 µM | apparent Kd [4]: 0.0299 µM

GAGUCACUAUUAGAACCGAUACGAACAUGAGGAUCACCCAUGUAGGAUAUGCUAAAAGUUGUGUUGCAGAAGGACAUUUAUCGC
apparent Kd [3]: 0.00981 µM | apparent Kd [4]: 0.00906 µM

UGAUAACAUGUAGGAUAUGCAGCAUUGACCACUGCAGAAGGACAUGAGGAUCACCCAUGUACCCAUACUAUGGGAUCACGCAAU
apparent Kd [3]: 0.0459 µM | apparent Kd [4]: 0.195 µM

CCAUAAAAGAUCCAAAAUUACAACAUGAGGAUCACCCAUGUGCAGGAUAUCGUGAAAGUAAAAUACGAGAAGGGCAAAAACUGC
apparent Kd [3]: 0.44 µM | apparent Kd [4]: 0.454 µM

UUACUUCAUGAGAAGGACAUGAGGAUCACCCAUGUAGGAUAUCGUGGGAGACUGGUAUUGAAUCUUCGGAUUCAAUACCAGUCU
apparent Kd [1]: 0.0569 µM | apparent Kd [2]: 0.00915 µM

AGGAGACAUGAGGAUCACCCAUGUGAGAAGAGGCGAGGAUAUCGAAAAAAAAAAAAAAAACGAGAAGGCGCGAGAA
apparent Kd [1]: 0.071 µM | apparent Kd [2]: 0.0393 µM

AGAGAGAGACAGAAGGGCAAGCUCGAUUGCGGAGAAAGCGAUCGAGCUUGCAGGAUAUGUUGAACAUGAGGAUCACCCAUGUCA
apparent Kd [1]: 0.00749 µM | apparent Kd [2]: 0.00762 µM

GGUACUCAAAGAGUACCAAUACGAACAUGAGGAUCACCCAUGUAGGAUAUGCUACUCAAAGAGUAGCAGAAGGACAUGUGCUUU
apparent Kd [3]: 0.0388 µM | apparent Kd [4]: 0.252 µM

GCGUCAGAAUUAAUUGUGACAGACAGAAGGCAAUAGUAUGUGACAGACAUGAGGAUCACCCAUGUUGAGGAUAUGUAUUGACAC
apparent Kd [3]: 0.0066 µM | apparent Kd [4]: 0.00736 µM

UAUUAGAUCCGAGGAUAUCCUUAUUAGAAACAUGAGGAUCACCCAUGUAAAGGGAAUUAUUUGUAGGAGAAGGCGGAUUUAGUU
apparent Kd [1]: 0.0675 µM | apparent Kd [2]: 0.0529 µM

CCGCUAAUAGGAUAUACAUGAGGAUCACCCAUGUCACUCUUCAUUGGUGUCUCUUCAAGUAGAAGGGUUGCUCA
apparent Kd [3]: 0.0285 µM | apparent Kd [4]: 0.0281 µM

CCUUUGAAGAUCCUAAAUUUCGACAUGAGGAUCACCCAUGUGCAGGAUAUCGUGCCAGUGAUGUACGAGAAGGGCCGUCUCUGC
apparent Kd [3]: 0.16 µM | apparent Kd [4]: 0.155 µM

CCCGGGCCUGUGAGGAUAUCGGGCCCGAAAGGGUUUGAGAAGGCACAUGAGGAUCACCCAUGUAAGGGUUUGGG
apparent Kd [3]: 0.0338 µM | apparent Kd [4]: 0.0247 µM

AUGUGAGCAGGAUAUGCAGGUGUGCCGGAAGAAAGAAGAGGACAUGAGGAUCACCCAUGUAGAAGGGCUAGCCC
apparent Kd [3]: 0.049 µM | apparent Kd [4]: 0.0313 µM

AGCGGAUUGUAGAAGGGUGACAUGAGGAUCACCCAUGUUCAAAUGCGAUUUACGGUAAUUGAUCCACAGGAUAUACUGUCCGAG
apparent Kd [1]: 0.942 µM | apparent Kd [2]: 0.266 µM

UCAUGAAGGGCAGGAUAUGGACAUGAGGAUCACCCAUGUACAUGGGAUAAUAUACUAAAUUAAUACUAGAAGGGUUACAUAAAU
apparent Kd [3]: 0.0372 µM | apparent Kd [4]: 0.0246 µM

UAGUAUAAGGGCAUUAAACAUGAGGAUCACCCAUGUACGAUAGAGGAUAUGCAUUUCAGUUUAGAGUAGAAGGUUAGAGAAUAU
apparent Kd [3]: 0.0391 µM | apparent Kd [4]: 0.0474 µM

UAAUUAUUUGUGGUAAUACACUAUGAGGAUAUCAAGGAAUAUAACAUGAGGAUCACCCAUGUGAAUGAGAAGGCAUUAUUUAUA
apparent Kd [1]: 0.0149 µM | apparent Kd [2]: 0.00981 µM

GUGGUGCAUAUACGUGGAUGUACAUGAGGAUCACCCAUGUAAGAGGAUAUGCGGAUACUAGCUCAGCAGAAGGCUUACAACUGA
apparent Kd [3]: 0.0113 µM | apparent Kd [4]: 0.041 µM
